In ChEMBL document CHEMBL1649139, “A novel gene, erm(41), confers inducible macrolide resistance to clinical isolates of Mycobacterium abscessus but is absent from Mycobacterium chelonae” (2009):
In brackets after ≈: the same amount, converted by molar mass.

Experiments:
Assay type in all cases: functional
[1] = system: Mycobacteroides abscessus; test: Antimicrobial activity against Mycobacterium abscessus isolate MC720 at day 7 by broth microdilution method; settings: isolate MC720, 168 h
Procedure, shortened: (§1)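 Clinical M. abscessus isolates were preincubated for 3 days, either in medium alone or in clarithromycin or erythromycin at 0.01 to 1 μg/ml, allowing at least two generations of growth judged by turbidity. The clarithromycin MIC was then determined by CLSI-conforming broth microdilution, with plates read on day 3 and on extended incubation (days 5 to 14).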

[2] = system: Mycobacteroides abscessus; test: Antimicrobial activity against Mycobacterium abscessus isolate MC879 at day 7 preincubated with 0.1 ug/ml erythromycin for 3 days by broth microdilution method
Procedure, shortened: (§2)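 To test inducible resistance, cultures were preincubated for 3 days in clarithromycin or erythromycin, within 0.01–1 μg/ml. The period was set so cultures passed at least two generations, judged by turbidity increase. Clarithromycin MIC was then determined by CLSI-conforming broth microdilution and read on the stated day, from day 3 up to 14.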

[3] = system: Mycobacteroides abscessus; test: Antimicrobial activity against Mycobacterium abscessus isolate MC1448 at day 3 preincubated with 0.1 ug/ml for 3 days by broth microdilution method
Procedure, shortened: (§3)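 Clarithromycin MIC by broth microdilution following CLSI guidelines. Before testing, organisms were preincubated for 3 days in medium alone or in clarithromycin or erythromycin (0.01–1 μg/ml), long enough for at least two generations judged by turbidity increase. MICs were read on day 3 and again on extended incubation out to day 14.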

[4] = system: Mycobacteroides abscessus; test: Antimicrobial activity against Mycobacterium abscessus isolate MC1028 at day 3 preincubated with 0.1 ug/ml erythromycin for 3 days by broth microdilution method
Procedure, shortened: (§4)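 Clarithromycin MIC by CLSI-conforming broth microdilution. Before testing, cultures were preincubated for 3 days, either in medium alone or in clarithromycin or erythromycin (tested range 0.01–1 μg/ml). Preincubation ran for at least two generations, judged by turbidity increase. Plates were read on day 3 and on extended incubation at days 5 to 14.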

[5] = system: Mycobacteroides abscessus; test: Antimicrobial activity against Mycobacterium abscessus isolate MC1448 at day 9 by broth microdilution method; settings: isolate MC1448, 216 h; procedure, shortened: as §3
[6] = system: Mycobacteroides abscessus; test: Antimicrobial activity against Mycobacterium abscessus isolate MC879 at day 7 by broth microdilution method; settings: isolate MC879, 168 h
Procedure, shortened: (§5)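 Clarithromycin MIC by broth microdilution following CLSI guidelines. Organisms were preincubated […], for 3 days before the assay. This allowed at least two generations, judged by the rise in turbidity. The MIC was read at the stated day, with incubation extended from day 3 to as long as 14 days.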

[7] = system: Mycolicibacterium smegmatis; test: Antimicrobial activity against Mycobacterium smegmatis transformed with erm allele Mycobacterium abscessus isolate MC1028 by broth microdilution method
[8] = system: Mycobacteroides abscessus; test: Antimicrobial activity against Mycobacterium abscessus isolate MC724 at day 9 by broth microdilution method; settings: isolate MC724, 216 h; procedure, shortened: as §5
[9] = system: Mycobacteroides abscessus; test: Antimicrobial activity against Mycobacterium abscessus isolate MC724 at day 7 preincubated with 0.1 ug/ml for 3 days by broth microdilution method; procedure, shortened: as §2
[10] = system: Mycobacteroides abscessus; test: Antimicrobial activity against Mycobacterium abscessus isolate MC1448 at day 9 preincubated with 0.1 ug/ml erythromycin for 3 days by broth microdilution method; procedure, shortened: as §3
[11] = system: Mycobacteroides abscessus; test: Antimicrobial activity against Mycobacterium abscessus isolate MC1448 at day 14 preincubated with 0.1 ug/ml for 3 days by broth microdilution method; procedure, shortened: as §4
[12] = system: Mycobacteroides abscessus; test: Antimicrobial activity against Mycobacterium abscessus isolate MC724 at day 5 preincubated with 0.1 ug/ml erythromycin for 3 days by broth microdilution method; procedure, shortened: as §1
[13] = system: Mycobacteroides abscessus; test: Antimicrobial activity against Mycobacterium abscessus isolate MC1082 at day 3 preincubated with 0.1 ug/ml for 3 days by broth microdilution method; procedure, shortened: as §4
[14] = system: Mycobacteroides abscessus; test: Antimicrobial activity against Mycobacterium abscessus isolate MC724 at day 7 preincubated with 0.1 ug/ml erythromycin for 3 days by broth microdilution method; procedure, shortened: as §2
[15] = system: Mycobacteroides abscessus; test: Antimicrobial activity against Mycobacterium abscessus isolate MC879-2 at day 14 by broth microdilution method; settings: isolate MC879-2, 336 h
[16] = system: Mycobacteroides abscessus; test: Antimicrobial activity against Mycobacterium abscessus isolate MC1028 at day 7 preincubated with 0.1 ug/ml erythromycin for 3 days by broth microdilution method; procedure, shortened: as §4
[17] = system: Mycobacteroides abscessus; test: Antimicrobial activity against Mycobacterium abscessus isolate MC1028 at day 9 by broth microdilution method; settings: isolate MC1028, 216 h; procedure, shortened: as §4
[18] = system: Mycobacteroides abscessus; test: Antimicrobial activity against Mycobacterium abscessus isolate MC723 at day 5 preincubated with 0.1 ug/ml erythromycin for 3 days by broth microdilution method; procedure, shortened: as §1
[19] = system: Mycobacteroides abscessus; test: Antimicrobial activity against Mycobacterium abscessus isolate MC879 on day 14 by broth microdilution method; settings: isolate MC879, 336 h
[20] = system: Mycobacteroides abscessus; test: Antimicrobial activity against Mycobacterium abscessus isolate MC958 at day 7 by broth microdilution method; settings: isolate MC958, 168 h; procedure, shortened: as §5
[21] = system: Mycobacteroides abscessus; test: Antimicrobial activity against Mycobacterium abscessus isolate MC1028 at day 7 by broth microdilution method; settings: isolate MC1028, 168 h; procedure, shortened: as §4
[22] = system: Mycobacteroides abscessus; test: Antimicrobial activity against Mycobacterium abscessus isolate MC879-2 at day 3 by broth microdilution method; settings: isolate MC879-2, 72 h
[23] = system: Mycolicibacterium smegmatis; test: Antimicrobial activity against Mycobacterium smegmatis transformed with erm allele Mycobacterium abscessus isolate MC719 preincubated with 2 ug/ml erythromycin for 20 to 24 hrs by broth microdilution method
[24] = system: Mycobacteroides abscessus; test: Antimicrobial activity against Mycobacterium abscessus isolate MC879-2 at day 9 preincubated with 0.1 ug/ml erythromycin for 3 days by broth microdilution method
[25] = system: Mycobacteroides abscessus; test: Antimicrobial activity against Mycobacterium abscessus isolate MC723 at day 7 preincubated with 0.1 ug/ml for 3 days by broth microdilution method; procedure, shortened: as §3
[26] = system: Mycolicibacterium smegmatis; test: Antimicrobial activity against Mycobacterium smegmatis transformed with erm allele Mycobacterium abscessus isolate MC719 by broth microdilution method
[27] = system: Mycobacteroides abscessus; test: Antimicrobial activity against Mycobacterium abscessus isolate MC723 at day 3 preincubated with 0.1 ug/ml for 3 days by broth microdilution method; procedure, shortened: as §3
[28] = system: Mycobacteroides abscessus; test: Antimicrobial activity against Mycobacterium abscessus isolate MC720 at day 14 preincubated with 0.1 ug/ml erythromycin for 3 days by broth microdilution method; procedure, shortened: as §3
[29] = system: Mycobacteroides abscessus; test: Antimicrobial activity against Mycobacterium abscessus isolate MC879-2 at day 7 preincubated with 0.1 ug/ml for 3 days by broth microdilution method
[30] = system: Mycobacteroides abscessus; test: Antimicrobial activity against Mycobacterium abscessus isolate MC1448 at day 5 by broth microdilution method; settings: isolate MC1448, 120 h; procedure, shortened: as §3
[31] = system: Mycobacteroides abscessus; test: Antimicrobial activity against Mycobacterium abscessus isolate MC879 at day 3 by broth microdilution method; settings: isolate MC879, 72 h; procedure, shortened: as §5
[32] = system: Mycobacteroides abscessus; test: Antimicrobial activity against Mycobacterium abscessus isolate MC879 at day 3 preincubated with 0.1 ug/ml for 3 days by broth microdilution method; procedure, shortened: as §2
[33] = system: Mycobacteroides abscessus; test: Antimicrobial activity against Mycobacterium abscessus isolate MC958 at day 5 preincubated with 0.1 ug/ml erythromycin for 3 days by broth microdilution method; procedure, shortened: as §1
[34] = system: Mycobacteroides abscessus; test: Antimicrobial activity against Mycobacterium abscessus isolate MC720 at day 3 preincubated with 0.1 ug/ml erythromycin for 3 days by broth microdilution method; procedure, shortened: as §3
[35] = system: Mycobacteroides abscessus; test: Antimicrobial activity against Mycobacterium abscessus isolate MC719 at day 3 by broth microdilution method; settings: isolate MC719, 72 h; procedure, shortened: as §3
[36] = system: Mycobacteroides abscessus; test: Antimicrobial activity against Mycobacterium abscessus isolate MC1028 at day 7 preincubated with 0.1 ug/ml for 3 days by broth microdilution method; procedure, shortened: as §4

Question: `CC[C@H]1OC(=O)[C@H](C)[C@@H](O[C@H]2C[C@@](C)(OC)[C@@H](O)[C@H](C)O2)[C@H](C)[C@@H](O[C@@H]2O[C@H](C)C[C@H](N(C)C)[C@H]2O)[C@](C)(OC)C[C@@H](C)C(=O)[C@H](C)[C@@H](O)[C@]1(C)O` [CLARITHROMYCIN] was tested. Which MIC [1] did it give?
Answer: 8 µg/mL (≈ 10.7 µM)

Question: What about the MIC [2] of the same molecule?
Answer: > 32 µg/mL

Question: What about the MIC [3] of the same molecule?
Answer: > 32 µg/mL

Question: And the MIC [4]?
Answer: ≤ 0.5 µg/mL

Question: What about the MIC [5] of the same molecule?
Answer: > 32 µg/mL

Question: And the MIC [6]?
Answer: 8 µg/mL (≈ 10.7 µM)

Question: And the MIC [7]?
Answer: ≤ 0.5 µg/mL

Question: What about the MIC [8] of the same molecule?
Answer: > 32 µg/mL

Question: And the MIC [9]?
Answer: > 32 µg/mL

Question: What about the MIC [10] of the same molecule?
Answer: > 32 µg/mL

Question: What about the MIC [11] of the same molecule?
Answer: > 32 µg/mL

Question: And the MIC [12]?
Answer: 4 µg/mL

Question: And the MIC [13]?
Answer: ≤ 0.5 µg/mL

Question: And the MIC [14]?
Answer: > 32 µg/mL

Question: What about the MIC [15] of the same molecule?
Answer: > 32 µg/mL

Question: And the MIC [16]?
Answer: ≤ 0.5 µg/mL

Question: And the MIC [17]?
Answer: ≤ 0.5 µg/mL

Question: And the MIC [18]?
Answer: 4 µg/mL

Question: What about the MIC [19] of the same molecule?
Answer: 32 µg/mL (≈ 42.8 µM)

Question: What about the MIC [20] of the same molecule?
Answer: 8 µg/mL (≈ 10.7 µM)

Question: What about the MIC [21] of the same molecule?
Answer: ≤ 0.5 µg/mL

Question: And the MIC [22]?
Answer: > 32 µg/mL

Question: And the MIC [23]?
Answer: 16 µg/mL

Question: And the MIC [24]?
Answer: > 32 µg/mL

Question: What about the MIC [25] of the same molecule?
Answer: > 32 µg/mL

Question: And the MIC [26]?
Answer: 2 µg/mL (≈ 2.67 µM)

Question: What about the MIC [27] of the same molecule?
Answer: ≤ 0.5 µg/mL

Question: And the MIC [28]?
Answer: > 32 µg/mL

Question: And the MIC [29]?
Answer: > 32 µg/mL

Question: What about the MIC [30] of the same molecule?
Answer: > 32 µg/mL

Question: What about the MIC [31] of the same molecule?
Answer: ≤ 0.5 µg/mL

Question: And the MIC [32]?
Answer: ≤ 0.5 µg/mL

Question: What about the MIC [33] of the same molecule?
Answer: 4 µg/mL

Question: What about the MIC [34] of the same molecule?
Answer: ≤ 0.5 µg/mL

Question: What about the MIC [35] of the same molecule?
Answer: ≤ 0.5 µg/mL

Question: What about the MIC [36] of the same molecule?
Answer: ≤ 0.5 µg/mL
